Measurements as given in ChEMBL document CHEMBL1155020, “Trithiocarbonates as a novel class of HDAC inhibitors: SAR studies, isoenzyme selectivity, and pharmacological profiles” (J Med Chem, 2008).

Legend:
[1] = test system: HeLa; experiment: Cytotoxicity against human HeLa cells after 72 hrs by alamar blue assay; assay type: functional, cell-based
Procedure, shortened: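 HeLa cells were seeded at densities allowing growth through 72 h of compound exposure at 37 °C, 5% CO2. Viability was read by Alamar Blue (resazurin) reduction. Replicate assays were averaged, and IC50 was taken from concentration-effect curves.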

[2] = target: Histone deacetylase; experiment: Inhibition of nuclear HDAC isolated from human HeLa cells; assay type: cell-based
[3] = target: Histone deacetylase; experiment: Inhibition of HDAC in human HeLa cells; assay type: cell-based
[4] = target: T1, Protein deacetylase HDAC6 (Homo sapiens, UniProt Q9UBN7); experiment: Inhibition of recombinant HDAC6 expressed in HEK293 cells; assay type: cell-based
T1 sequence (Q9UBN7 whole entry): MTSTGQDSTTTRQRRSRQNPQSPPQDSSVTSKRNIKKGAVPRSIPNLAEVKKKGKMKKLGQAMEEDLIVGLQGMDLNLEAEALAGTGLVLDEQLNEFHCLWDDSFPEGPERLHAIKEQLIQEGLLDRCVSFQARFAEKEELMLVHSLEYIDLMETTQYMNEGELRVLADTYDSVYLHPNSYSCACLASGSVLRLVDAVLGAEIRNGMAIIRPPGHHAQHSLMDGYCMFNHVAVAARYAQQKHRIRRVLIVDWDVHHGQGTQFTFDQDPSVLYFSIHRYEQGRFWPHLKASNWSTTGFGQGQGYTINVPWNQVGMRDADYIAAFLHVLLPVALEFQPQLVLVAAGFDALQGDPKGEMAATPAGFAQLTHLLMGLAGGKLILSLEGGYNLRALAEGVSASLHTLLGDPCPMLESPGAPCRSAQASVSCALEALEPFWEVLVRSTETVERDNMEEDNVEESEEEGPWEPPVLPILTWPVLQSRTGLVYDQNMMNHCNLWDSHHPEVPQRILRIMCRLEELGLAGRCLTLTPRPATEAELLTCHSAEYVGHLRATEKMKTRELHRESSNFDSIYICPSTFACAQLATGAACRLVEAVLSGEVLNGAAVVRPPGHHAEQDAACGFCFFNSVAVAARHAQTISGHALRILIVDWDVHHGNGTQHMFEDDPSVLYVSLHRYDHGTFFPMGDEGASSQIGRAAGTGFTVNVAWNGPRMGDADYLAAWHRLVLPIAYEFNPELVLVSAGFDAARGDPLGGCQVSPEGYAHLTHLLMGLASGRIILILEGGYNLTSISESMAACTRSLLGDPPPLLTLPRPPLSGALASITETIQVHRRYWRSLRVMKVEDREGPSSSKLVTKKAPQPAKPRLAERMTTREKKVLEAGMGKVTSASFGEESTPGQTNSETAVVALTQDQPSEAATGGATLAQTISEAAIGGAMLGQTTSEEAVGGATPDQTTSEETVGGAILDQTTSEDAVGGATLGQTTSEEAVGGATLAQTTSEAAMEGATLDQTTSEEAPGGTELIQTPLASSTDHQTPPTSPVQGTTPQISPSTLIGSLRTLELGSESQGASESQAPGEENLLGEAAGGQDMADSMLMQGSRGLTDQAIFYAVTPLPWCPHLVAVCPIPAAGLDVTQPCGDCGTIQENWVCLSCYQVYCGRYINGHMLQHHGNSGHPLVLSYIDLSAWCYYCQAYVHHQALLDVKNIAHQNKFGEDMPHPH

[5] = target: Histone deacetylase 1 (Homo sapiens, UniProt Q13547); experiment: Inhibition of recombinant HDAC1 expressed in HEK293 cells; assay type: cell-based
Sequence of Histone deacetylase 1 (Q13547 whole entry): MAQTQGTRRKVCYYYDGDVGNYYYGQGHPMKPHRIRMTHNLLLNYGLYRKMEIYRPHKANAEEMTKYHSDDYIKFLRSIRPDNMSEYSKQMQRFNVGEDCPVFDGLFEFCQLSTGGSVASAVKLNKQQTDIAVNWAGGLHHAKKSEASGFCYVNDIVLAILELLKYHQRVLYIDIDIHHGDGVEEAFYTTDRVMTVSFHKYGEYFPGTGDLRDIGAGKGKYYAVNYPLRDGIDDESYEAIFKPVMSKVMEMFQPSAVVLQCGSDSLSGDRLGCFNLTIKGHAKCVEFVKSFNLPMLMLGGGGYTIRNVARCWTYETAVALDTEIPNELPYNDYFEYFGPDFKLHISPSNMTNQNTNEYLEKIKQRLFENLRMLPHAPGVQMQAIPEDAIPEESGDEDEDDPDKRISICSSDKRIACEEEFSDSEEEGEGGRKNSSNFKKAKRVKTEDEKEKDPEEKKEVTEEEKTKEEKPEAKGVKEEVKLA

Row | SMILES | IC50 [2] | IC50 [3] | IC50 [4] | IC50 [5] | IC50 [1]
1 | CCSC(=S)SCC(=O)c1cccc(C(=O)Nc2ccccc2)c1 | 0.124 µM | 1.23 µM | 517 nM | 1670 nM | 2.4 µM
2 | CCSC(=S)SCC(=O)c1ccc(CCNC(C)=O)cc1 | 0.587 µM | 1.48 µM | 102 nM | 607 nM | 12.8 µM
3 | CCSC(=S)SCC(=O)c1ccc(CC(=O)NCc2ccc(OC)cc2)s1 | 0.026 µM | 0.6 µM | 175 nM | 887 nM | 1.45 µM
4 | CCSC(=S)SCC(=O)c1ccc(NC(=O)c2ccccc2)cc1 | 0.074 µM | 7.46 µM | 175 nM | 10400 nM | 15.8 µM
5 | COCCSC(=S)SCC(=O)c1ccc(OC)cc1 | 0.293 µM | 5.53 µM | 2130 nM | 8940 nM | 7.88 µM
6 | CCSC(=S)SCC(=O)c1ccc(Nc2ncnc3ccccc23)cc1 | 0.379 µM | 2.99 µM | 390 nM | 25800 nM | 2.65 µM
7 | CCSC(=S)SCC(=O)c1ccc(CNC(=O)c2ccccc2)cc1 | 0.046 µM | 0.632 µM | 301 nM | 523 nM | 12.7 µM
8 | CCSC(=S)SCC(=O)c1cccc(NC(=O)c2cnc3ccccc3c2)c1 | 0.036 µM | 0.483 µM | 89 nM | 592 nM | 9.61 µM
9 | CCSC(=S)SCC(=O)c1cccc(S(=O)(=O)Nc2cccc(C(N)=O)c2)c1 | 0.097 µM | 1.15 µM | 181 nM | 1560 nM | 7.74 µM
10 | CCSC(=S)SCC(=O)c1cccc(C(=O)NCc2ccccc2)c1 | 0.049 µM | 0.533 µM | 195 nM | 672 nM | 13.1 µM
11 | CCNC(=S)SCC(=O)c1ccc(NC(C)=O)cc1 | 0.094 µM | 1.12 µM | 18 nM | 141 nM | 11 µM
12 | CCSC(=S)SCC(=O)c1cccc(NC(C)=O)c1 | 0.506 µM | 3.28 µM | 329 nM | 2930 nM | 9.38 µM
13 | CCSC(=S)SCC(=O)c1ccc(NC(=O)c2cnc3ccccc3c2)cc1 | 0.066 µM | 0.748 µM | 119 nM | 980 nM | 50 µM
14 | CCSC(=S)SCC(=O)c1ccc(NC(C)=O)cc1 | 0.318 µM | 0.857 µM | 180 nM | 1680 nM | 1.46 µM
15 | CCSC(=S)SCC(=O)c1ccc(C(=O)NCCOc2ccccc2)cc1 | 0.032 µM | 0.964 µM | 483 nM | 712 nM | 18.2 µM
16 | CCSC(=S)SCC(=O)c1ccc(C(=O)N[C@@H](C)c2ccccc2)s1 | 0.049 µM | 1.03 µM | 135 nM | 497 nM | 15.8 µM
17 | CCSC(=S)SCC(=O)c1ccc(NS(=O)(=O)c2ccc(Cl)cc2)cc1 | 0.025 µM | 1.74 µM | 979 nM | 2490 nM | 10.4 µM
18 | CCOC(=O)SCC(=O)c1ccc(OC)cc1 | 2.81 µM | 9.79 µM | 5360 nM | 21200 nM | 18.5 µM
19 | CCSC(=S)SCC(=O)c1cccc(NC(=O)c2cccnc2)c1 | 0.184 µM | 0.646 µM | 38 nM | 388 nM | 7.02 µM
20 | CCSC(=S)SCC(=O)c1ccc(CN(C)C(C)=O)cc1 | 0.384 µM | 6.33 µM | 256 nM | 946 nM | 21.5 µM
21 | CCSC(=S)SCC(=O)c1ccc(NS(=O)(=O)c2ccccc2)cc1 | 0.042 µM | 0.8 µM | 382 nM | 1870 nM | 9.04 µM
22 | CCSC(=S)SCC(=O)c1cccc(CNC(C)=O)c1 | 6.59 µM | 6.82 µM | 816 nM | 38200 nM | 11.3 µM
23 | CCSC(=S)SCC(=O)c1ccc(S(=O)(=O)Nc2ccc(Cl)cc2)cc1 | 0.008 µM | 0.299 µM | 340 nM | 589 nM | 6.08 µM

Continued by falling IC50 [4], values first:

Row | IC50 [2] | IC50 [3] | IC50 [4] | IC50 [5] | SMILES | IC50 [1]
24 | 0.128 µM | 11.6 µM | 4570 nM | 9720 nM | COc1ccc(C(=O)CSC(=S)SCCOc2ccccc2)cc1 | 5.46 µM
25 | 0.467 µM | 3.47 µM | 1640 nM | 7510 nM | COc1ccc(C(=O)CSC(=S)SCCNC(C)=O)cc1 | 11.1 µM
26 | 0.048 µM | 9.08 µM | 1250 nM | 3460 nM | CCSC(=S)SCC(=O)c1cccc(NS(=O)(=O)c2ccc(Cl)cc2)c1 | 46.6 µM
27 | 0.375 µM | 4.67 µM | 1220 nM | 4560 nM | CCSC(=S)SCC(=O)c1ccc(OC)cc1 | 1.96 µM
28 | 1.26 µM | 8.95 µM | 1090 nM | 6110 nM | CCSC(=S)SCC(=O)c1ccc(NS(C)(=O)=O)cc1 | 45.8 µM
29 | 0.074 µM | 1.11 µM | 521 nM | 27900 nM | CCSC(=S)SCC(=O)c1ccc(C(=O)Nc2ccccc2)cc1 | 25.8 µM
30 | 0.015 µM | 2.77 µM | 519 nM | 530 nM | CCSC(=S)SCC(=O)c1cccc(S(=O)(=O)Nc2ccc(OC)cc2)c1 | 5.17 µM
31 | 0.174 µM | 0.865 µM | 421 nM | 1160 nM | CCSC(=S)SCC(=O)c1ccc(NC(=O)c2cccnc2)cc1 | 5.16 µM
32 | 0.015 µM | 0.836 µM | 396 nM | 587 nM | CCSC(=S)SCC(=O)c1ccc(C(=O)NCc2cc(C)cc(C)c2)s1 | 31.3 µM
33 | 0.063 µM | 0.423 µM | 245 nM | 31600 nM | CCSC(=S)SCC(=O)c1ccc(C(=O)Nc2ccccc2)s1 | 50 µM
34 | 0.016 µM | 0.377 µM | 245 nM | 227 nM | CCSC(=S)SCC(=O)c1ccc(S(=O)(=O)Nc2ccc(OC)cc2)cc1 | 4.32 µM
35 | 0.027 µM | 0.5 µM | 198 nM | 328 nM | CCSC(=S)SCC(=O)c1cccc(C(=O)NCCOc2ccccc2)c1 | 10.2 µM
36 | 0.115 µM | 3.18 µM | 132 nM | 368 nM | CCNC(=O)SCC(=O)c1ccc(OC)cc1 | 13.3 µM
37 | 0.123 µM | 3.41 µM | 110 nM | 422 nM | CCCC(=S)SCC(=O)c1ccc(OC)cc1 | 5.71 µM
38 | 0.127 µM | 2.78 µM | 104 nM | 1550 nM | CCSC(=S)SCC(=O)c1cccc(NS(=O)(=O)c2ccccc2)c1 | 11.9 µM
39 | 0.195 µM | – | 94 nM | 215 nM | CCNC(=S)SCC(=O)c1ccc(OC)cc1 | 7.8 µM
40 | 0.019 µM | 0.411 µM | 44 nM | 340 nM | CCSC(=S)SCC(=O)c1ccc(C(=O)NCc2ccccc2)s1 | 13 µM
41 | 0.083 µM | 1.18 µM | 43 nM | 831 nM | CCSC(=S)SCC(=O)c1ccc(-c2ccc(N)cn2)s1 | 0.452 µM
42 | 0.087 µM | 1.37 µM | 23 nM | 164 nM | CCCC(=S)SCC(=O)c1ccc(NC(C)=O)cc1 | 6.41 µM
